Calls of active or inactive are those of the source. The rule behind the calls is not given here.
Experiments:
[1] = (§1) Displacement of (+)-[5-methyl-3H][…] from L type calcium channel Cav1.2a in rabbit expressed in HEK293 cells; type: cell-based, Oryctolagus cuniculus
Procedure, shortened: (§2)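 Intact HEK-293 cells transfected with rabbit Cav1.2a (α1C-a) or Cav1.2b (α1C-b) plasmid, labelled with (+)-[5-methyl-3H]PN200-110. Nonspecific binding about 10–20% of total. IC50 is mean ± S.E.M. of three independent experiments.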

[2] = tested on: Heart; assay: Cardiovascular activity in perfused guinea pig heart assessed as change in maximal rate of rise in left ventricular pressure at 10 nM by ECG; type: functional, Cavia porcellus
Procedure, shortened: (§3)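 Guinea-pig heart: values are % change from basal. Parameters are +(dP/dt)max, heart rate, coronary perfusion pressure, PR and QT intervals. Highest concentration tested 10 µM.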

[3] = tested on: Heart; assay: Cardiovascular activity in perfused guinea pig heart assessed as change in heart rate at 10 nM by ECG; type: functional, Cavia porcellus; procedure, shortened: as §3
[4] = tested on: Heart; assay: Cardiovascular activity in perfused guinea pig heart assessed as change in atrioventricular conduction time at 1 uM by ECG; type: functional, Cavia porcellus
[5] = species on record: Cavia porcellus; assay: Activity at L type calcium channel in K+ depolarized guinea pig aortic strip assessed as inhibition of calcium induced contraction at 1 uM; type: tissue-based; design: scale not given: the % may be the effect or the level left; conditions: Aorta
Procedure, shortened: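 Guinea-pig aortic strips depolarized with K+ (80 mM); % inhibition of Ca2+-induced contraction vs control. Drugs added cumulatively, compared with control at each concentration (Student's t-test, P<0.05). Mean ± S.E.M.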

[6] = species on record: Cavia porcellus; assay: Activity at L type calcium channel in K+ depolarized guinea pig longitudinal smooth muscle assessed as inhibition of calcium induced contraction at 5 nM; design: scale not given: the % may be the effect or the level left
[7] = species on record: Cavia porcellus; assay: Inotropic activity at L type calcium channel in guinea pig left atrium assessed as decrease in tension at 10 uM relative to control; type: tissue-based; design: scale not given: the % may be the effect or the level left; conditions: Cardiac atrium
[8] = species on record: Cavia porcellus; assay: Chronotropic activity at L type calcium channel in guinea pig right atrium assessed as decrease in spontaneous beating at 0.1 uM relative to control; type: tissue-based; design: scale not given: the % may be the effect or the level left; conditions: Cardiac atrium
Procedure, shortened: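 Spontaneously beating guinea-pig right atrium: % decrease in rate vs control. Drugs added cumulatively at increasing concentrations, compared with control at each concentration (Student's t-test, P<0.05). Mean ± S.E.M.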

[9] = tested on: Heart; assay: Cardiovascular activity in perfused guinea pig heart assessed as change in coronary perfusion pressure at 1 uM by ECG; type: functional, Cavia porcellus; procedure, shortened: as §3
[10] = species on record: Cavia porcellus; assay: Chronotropic activity at L type calcium channel in guinea pig right atrium assessed as decrease in spontaneous beating; type: tissue-based; conditions: Cardiac atrium
Procedure, shortened: (§4)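 Guinea-pig atria: left atrium driven at 1 Hz for inotropy, spontaneously beating right atrium for chronotropy. Increasing cumulative doses, readout is percent decrease. EC50 (inotropic) and EC30 (chronotropic) by Litchfield–Wilcoxon probit analysis on log concentration–response curves, n = 6–7. Not calculated when the maximum effect was below 50%.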

[11] = Displacement of (+)-[5-methyl-3H][…] from L type calcium channel in guinea pig heart ventricles; design: species or system Cavia porcellus
Procedure, shortened: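 Guinea-pig ventricular membranes incubated with 0.5 nM (+)-[5-methyl-3H]PN200-110 and test compounds at 0.1–50 µM in a competitive radioligand assay. Ki and IC50 reported as mean ± S.E.M. Student's t-test, significance P < 0.001.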

[12] = (§5) Displacement of (+)-[5-methyl-3H][…] from L type calcium channel Cav1.2b in rabbit expressed in HEK293 cells; type: cell-based, Oryctolagus cuniculus; procedure, shortened: as §2
[13] = tested on: Heart; assay: Cardiovascular activity in perfused guinea pig heart assessed as change in ventricular repolarization time at 10 nM by ECG; type: functional, Cavia porcellus; procedure, shortened: as §3
[14] = Inotropic activity at L type calcium channel in guinea pig left atrium assessed as decrease in tension; type: tissue-based; conditions: Cavia porcellus, Cardiac atrium; procedure, shortened: as §4
[15] = tested on: HEK293; assay: as §1; type: cell-based; conditions: Oryctolagus cuniculus; procedure, shortened: as §2
[16] = species on record: Cavia porcellus; assay: Chronotropic activity at L type calcium channel in guinea pig right atrium assessed as decrease in spontaneous beating at 1 uM relative to control; type: tissue-based; design: scale not given: the % may be the effect or the level left; conditions: Cardiac atrium
[17] = species on record: Cavia porcellus; assay: Activity at L type calcium channel in K+ depolarized guinea pig aortic strip assessed as inhibition of calcium induced contraction at 5 uM; type: tissue-based; design: scale not given: the % may be the effect or the level left; conditions: Aorta
Procedure, shortened: (§6)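 Guinea-pig aortic strips depolarized with 80 mM K+. Drugs added cumulatively. Readout is percent inhibition of calcium-induced contraction, n = 5–6. Control versus treated values tested at each concentration by Student's t-test, P < 0.05.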

[18] = tested on: HEK293; assay: as §5; type: cell-based; conditions: Oryctolagus cuniculus; procedure, shortened: as §2
[19] = species on record: Cavia porcellus; assay: Inotropic activity at L type calcium channel in guinea pig left atrium assessed as decrease in tension at 1 uM relative to control; type: tissue-based; design: scale not given: the % may be the effect or the level left; conditions: Cardiac atrium
[20] = species on record: Cavia porcellus; assay: Chronotropic activity at L type calcium channel in guinea pig right atrium assessed as decrease in spontaneous beating at 10 uM relative to control; type: tissue-based; design: scale not given: the % may be the effect or the level left; conditions: Cardiac atrium
[21] = tested on: Heart; assay: Cardiovascular activity in perfused guinea pig heart assessed as change in coronary perfusion pressure at 10 uM by ECG; type: functional, Cavia porcellus
Procedure, shortened: (§7)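 Perfused guinea-pig heart. Percentage change from basal value at the highest concentration tested, 10 µM. Parameters: +(dP/dt)max, heart rate, coronary perfusion pressure, PR interval and QT interval from ECG.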

[22] = tested on: Heart; assay: Cardiovascular activity in perfused guinea pig heart assessed as change in atrioventricular conduction time at 10 uM by ECG; type: functional, Cavia porcellus; procedure, shortened: as §7
[23] = tested on: Heart; assay: Cardiovascular activity in perfused guinea pig heart assessed as change in maximal rate of rise in left ventricular pressure at 10 uM by ECG; type: functional, Cavia porcellus; procedure, shortened: as §7
[24] = Activity at L type calcium channel in K+ depolarized guinea pig longitudinal smooth muscle assessed as inhibition of calcium induced contraction; design: species or system Cavia porcellus
[25] = tested on: Heart; assay: Cardiovascular activity in perfused guinea pig heart assessed as change in heart rate at 10 uM by ECG; type: functional, Cavia porcellus; procedure, shortened: as §7
[26] = species on record: Cavia porcellus; assay: Activity at L type calcium channel in K+ depolarized guinea pig aortic strip assessed as inhibition of calcium induced contraction at 50 uM; type: tissue-based; design: scale not given: the % may be the effect or the level left; conditions: Aorta; procedure, shortened: as §6
[27] = species on record: Cavia porcellus; assay: Activity at L type calcium channel in K+ depolarized guinea pig longitudinal smooth muscle assessed as inhibition of calcium induced contraction at 10 uM; design: scale not given: the % may be the effect or the level left
[28] = tested on: Heart; assay: Cardiovascular activity in perfused guinea pig heart assessed as change in ventricular repolarization time at 10 uM by ECG; type: functional, Cavia porcellus; procedure, shortened: as §7
[29] = species on record: Cavia porcellus; assay: Activity at L type calcium channel in K+ depolarized guinea pig longitudinal smooth muscle assessed as inhibition of calcium induced contraction at 0.5 uM; design: scale not given: the % may be the effect or the level left
[30] = species on record: Cavia porcellus; assay: Chronotropic activity at L type calcium channel in guinea pig right atrium assessed as decrease in spontaneous beating at 5 uM relative to control; type: tissue-based; design: scale not given: the % may be the effect or the level left; conditions: Cardiac atrium
[31] = species on record: Cavia porcellus; assay: Inotropic activity at L type calcium channel in guinea pig left atrium assessed as decrease in tension at 100 uM relative to control; type: tissue-based; design: scale not given: the % may be the effect or the level left; conditions: Cardiac atrium

COC(=O)C1=C(C)NC(C)=C(C(=O)OC)C1c1ccccc1[N+](=O)[O-] [NIFEDIPINE]
IC50 [1]: 45 nM
Activity [2]: -96%
Activity [3]: -60%
Activity [4]: 66%
Activity [5]: 82%
Activity [6]: 70%
Activity [7]: 97%
Activity [8]: 85%
Activity [9]: -36%
EC30 [10]: 25 nM
Log Ki [11]: -8.83
IC50 [12]: 3.6 nM
Activity [13]: 37%
EC50 [14]: 260 nM

COC(=O)C1=C(C)NC(C)=C(C(=O)OC)C1c1c(C(F)(F)F)nc2sccn12
Activity [15]: inactive
Activity [16]: 54%
Activity [7]: 90%
Activity [17]: 34%
EC30 [10]: 570 nM
Log Ki [11]: -5.35
Activity [18]: inactive
EC50 [14]: 71 nM

COC(=O)C1=C(C)NC(C)=C(C(=O)OC)C1c1c(Cl)nc2sc(C)cn12
Activity [19]: 63%
Activity [20]: 22%
Activity [21]: 14%
Activity [22]: 61%
Activity [23]: -35%
IC50 [24]: 2060 nM
Activity [25]: 6%
Activity [26]: 19%
Activity [27]: 93%
Log Ki [11]: < -5
EC50 [14]: 56 nM
Activity [28]: -16%

COC(=O)C1=C(C)NC(C)=C(C(=O)OC)C1c1c(-c2cc(OC)cc(OC)c2)nc2sccn12
Activity [29]: 89%
IC50 [1]: 265 nM
Activity [30]: 90%
Activity [31]: 26%
Activity [17]: 40%
IC50 [24]: 55 nM
EC30 [10]: 860 nM
Log Ki [11]: -6.51
IC50 [12]: 1.45 nM
